Experiments:
[1] = cited from earlier work
[2] = target: HDAC1 (Homo sapiens, UniProt Q13547); assay: Cell free fluorogenic HDAC assay; assay type: biochemical; conditions: IC50 and two-fold IC50 concentrations; control set to 100%
[3] = test system: GLUT2 expression in HepG2 and Huh7 cells; assay: Western blotting of GLUT2; assay type: cell-based, human; conditions: Fig. S1
[4] = test system: p53 phosphorylation in HepG2 and Huh7 cells; assay: Western blotting of p53 and phosphorylated p53; assay type: cell-based, human; conditions: 24 h; BB 0.6 and 1.2 µM; Vs 4.0 µM
Outline: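 HepG2 and Huh7 cells were treated 24 h in RPMI with test compound (0.6 or 1.2 µM) or reference HDAC inhibitor (4.0 µM). Whole-cell extracts were made in SDS/deoxycholate/NP-40 buffer with protease inhibitors. Samples of 30 µg protein were run on 7.5% or 12% SDS-PAGE and blotted to PVDF. Blots were milk-blocked, given primary antibody overnight at 4°C, then HRP secondary (1:10,000) for 1 h. Tubulin served as loading control.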

[5] = test system: HepG2 cells; assay: Glycolytic activity; assay type: cell-based, human; conditions: cell culture supernatant; Fig. S1
Outline: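 Glucose remaining and lactate released into the cell culture supernatant were measured with a blood gas analyser.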

Sequence of HDAC1 (Q13547 whole entry): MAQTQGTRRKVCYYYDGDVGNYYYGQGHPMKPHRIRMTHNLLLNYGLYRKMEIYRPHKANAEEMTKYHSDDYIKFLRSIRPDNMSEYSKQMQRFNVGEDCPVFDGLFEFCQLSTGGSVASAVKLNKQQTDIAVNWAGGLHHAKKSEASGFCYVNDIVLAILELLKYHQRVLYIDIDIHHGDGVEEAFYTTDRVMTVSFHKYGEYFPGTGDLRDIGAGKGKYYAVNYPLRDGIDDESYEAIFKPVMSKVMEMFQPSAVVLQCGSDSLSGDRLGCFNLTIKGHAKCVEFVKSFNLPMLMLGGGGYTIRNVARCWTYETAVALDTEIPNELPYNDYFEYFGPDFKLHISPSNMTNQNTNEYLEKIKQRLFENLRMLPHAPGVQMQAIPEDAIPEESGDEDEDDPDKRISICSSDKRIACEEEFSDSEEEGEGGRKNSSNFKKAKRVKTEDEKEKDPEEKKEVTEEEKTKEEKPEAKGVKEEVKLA

effect on activity of HDAC1 [2]	SMILES	therapeutic concentration [1]	Protein expression levels of GLUT2 [3]	phosphorylation of p53 [4]	glycolytic activity (glucose consumption, lactate production) [5]
–	CNC(=O)c1cc(Oc2ccc(NC(=O)Nc3ccc(Cl)c(C(F)(F)F)c3)cc2)ccn1 [sorafenib]	~ 8 µM	–	–	–
potent inhibitory effects	O=C(CCCCCCC(=O)Nc1ccccc1)NO [vorinostat]	–	markedly reduced the expression of GLUT2	no increase in p53 phosphorylation	no such reduction in glycolytic activity could be observed

Reference: publication PMC9097774 (International Journal of Oncology, 2022)
